Assay results reported in ChEMBL document CHEMBL1129442, “Synthesis and structure-activity relationship of pyrazolo[3,4-d]pyrimidines: potent and selective adenosine A1 receptor antagonists” (J Med Chem, 1996).

Tests used:
[1] = molecular target: Adenosine receptor A2a (Rattus norvegicus, UniProt P30543); assay: Inhibition of [3H]CGS-21680 binding to Adenosine A2A receptor of rat striatal membranes; assay type: cell membranes, Membrane
Procedure, shortened: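 Rat striatal membranes (150 µg, adenosine deaminase-pretreated) incubated 120 min at 25 °C with 5 nM [3H]CGS 21680 in 50 mM Tris-HCl, 10 mM MgCl2, pH 7.4. Test compound given at ≥12 concentrations, final Me2SO 1%, 2% or 5%. Nonspecific binding defined with 20 µM 2-chloroadenosine. Bound ligand filtered as for the A1 assay. Ki derived from IC50 via Cheng-Prusoff (Kd 14.9 nM). At least two experiments in duplicate, mean ± SEM.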

[2] = molecular target: Adenosine receptors; A1 & A2a (Rattus norvegicus) (UniProt P25099+P30543); assay: Ratio of Binding Constants for adenosine A2A and A1 receptors; assay type: protein assay
[3] = molecular target: T1, Adenosine receptor A1 (Rattus norvegicus, UniProt P25099); assay: Displacement of [3H]N6-PIA from Adenosine A1 receptor from rat whole brain
T1 sequence (P25099 whole entry): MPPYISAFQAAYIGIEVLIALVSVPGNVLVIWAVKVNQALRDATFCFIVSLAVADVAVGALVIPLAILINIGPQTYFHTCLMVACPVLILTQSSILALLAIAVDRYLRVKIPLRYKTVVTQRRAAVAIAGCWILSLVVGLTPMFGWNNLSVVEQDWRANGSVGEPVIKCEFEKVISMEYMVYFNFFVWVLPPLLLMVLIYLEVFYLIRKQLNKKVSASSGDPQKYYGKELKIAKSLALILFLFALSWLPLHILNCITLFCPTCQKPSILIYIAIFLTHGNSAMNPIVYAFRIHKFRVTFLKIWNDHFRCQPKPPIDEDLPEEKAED
Procedure, shortened: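 Rat whole-brain membranes (100 µg, pretreated with 0.1 U/mg adenosine deaminase, 10 min, 37 °C) incubated 90 min at 25 °C with 1 nM (R)-[3H]-N6-PIA in 50 mM Tris-HCl pH 7.4. Test compound given at ≥12 concentrations, final Me2SO 1%, 2% or 5%. Nonspecific binding defined with 10 µM 2-chloroadenosine. Bound ligand collected by filtration on glass fiber filters. Ki derived from IC50 via Cheng-Prusoff (Kd 1 nM). At least two experiments in duplicate, mean ± SEM.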

[4] = molecular target: Adenosine receptor A2a (Rattus norvegicus) (UniProt P30543); assay: Percent inhibition of [3H]CGS-21680 binding to Adenosine A2A receptor rat striatal membranes; assay type: cell membranes; settings: Membrane, concentration not given here
Chain of Adenosine receptor A2a (Rattus norvegicus) (P30543 whole entry): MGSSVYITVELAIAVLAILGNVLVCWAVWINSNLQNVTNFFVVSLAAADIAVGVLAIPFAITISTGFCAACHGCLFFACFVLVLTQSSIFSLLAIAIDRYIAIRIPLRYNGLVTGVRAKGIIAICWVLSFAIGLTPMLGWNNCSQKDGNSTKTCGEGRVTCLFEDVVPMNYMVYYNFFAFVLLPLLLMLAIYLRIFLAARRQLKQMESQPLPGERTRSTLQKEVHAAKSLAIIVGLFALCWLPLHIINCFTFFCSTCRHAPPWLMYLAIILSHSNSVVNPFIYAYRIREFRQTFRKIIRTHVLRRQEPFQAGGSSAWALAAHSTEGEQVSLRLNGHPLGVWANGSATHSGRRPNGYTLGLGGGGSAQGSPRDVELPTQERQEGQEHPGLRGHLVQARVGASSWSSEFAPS

Chain of Adenosine receptor A2a (P30543 whole entry): as above
Chain of Adenosine receptors; A1 & A2a (Rattus norvegicus) (P30543 whole entry, looked up, one chain of several): as the sequence (P30543 whole entry) above

Ki [1]	Ratio [2]	Ki [3]	inhibition [4]	SMILES
247 nM	332	0.745 nM	–	CCCCC(Sc1nc(NC)c2cnn(-c3ccccc3)c2n1)C(N)=O (centres undefined)
–	79	–	–	CCCC(Sc1nc(S)c2cnn(-c3ccccc3)c2n1)C(N)=O (centres undefined)
–	56	–	–	CCC(Sc1nc(S)c2cnn(-c3ccccc3)c2n1)C(N)=O (centres undefined)
–	–	256 nM	–	CC(C)C(Sc1nc2c(cnn2-c2ccccc2)c(=S)[nH]1)C(N)=O (centres undefined)
4450 nM	–	56.3 nM	–	CCCC(Sc1nc2c(cnn2-c2ccccc2)c(=S)[nH]1)C(N)=O (centres undefined)
–	> 1300	15.7 nM	37%	CSc1nc(SC(C(N)=O)C(C)C)nc2c1cnn2-c1ccccc1 (centres undefined)
–	> 270	37.2 nM	52%	CCCCC(Sc1nc(S)c2cnn(-c3ccccc3)c2n1)C(N)=O (centres undefined)
796 nM	95	8.4 nM	–	CCC(Sc1nc(SC)c2cnn(-c3ccccc3)c2n1)C(N)=O (centres undefined)
35.3 nM	33	1.08 nM	–	CCCC(Sc1nc(N)c2cnn(-c3ccccc3)c2n1)C(N)=O (centres undefined)
147 nM	54	2.73 nM	–	CC(C)C(Sc1nc(N)c2cnn(-c3ccccc3)c2n1)C(N)=O (centres undefined)
44.5 nM	29	1.56 nM	–	CCC(Sc1nc(N)c2cnn(-c3ccccc3)c2n1)C(N)=O (centres undefined)
4380 nM	580	7.55 nM	–	CCCC(Sc1nc(SC)c2cnn(-c3ccccc3)c2n1)C(N)=O (centres undefined)
–	> 78	–	44%	CC(C)C(Sc1nc(S)c2cnn(-c3ccccc3)c2n1)C(N)=O (centres undefined)
–	> 5900	6.81 nM	12%	CCCCC(Sc1nc(SC)c2cnn(-c3ccccc3)c2n1)C(N)=O (centres undefined)
8750 nM	–	155 nM	–	CCC(Sc1nc2c(cnn2-c2ccccc2)c(=S)[nH]1)C(N)=O (centres undefined)
88.3 nM	94	0.939 nM	–	CCCCC(Sc1nc(N)c2cnn(-c3ccccc3)c2n1)C(N)=O (centres undefined)
